Tests used:
[1] = tested on: MDA-MB-231/GFP tumor cells; test: Breast cancer xenograft in athymic nude mice; assay type: in vivo; conditions: 10 mg/kg i.p., 3X/week, throughout the study
Procedure, shortened: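 Female athymic nude mice (5–6 weeks old) received 1 × 10^6 MDA-MB-231/GFP cells in RPMI-1640 into the mammary fat pad. At about 50 mm3 (day 10), mice were randomized, 5 per group. Test compound was dissolved as a DMSO stock, diluted in sterile PBS with 0.1% Tween 80, and given i.p. at 10 mg/kg three times weekly. Controls got the same vehicle volume. Body weight was monitored regularly.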

[2] = tested on: c-Met phosphorylation in MDA-MB-231 cells; test: Western blot of c-Met phosphorylation in cells; assay type: cell-based, human; conditions: MDA-MB-231, Western blot, 72 h
[3] = tested on: p-c-Met in MDA-MB-231/GFP tumors; test: Western blot of p-c-Met in excised xenograft tumors; assay type: in vivo, athymic nude mice; conditions: 10 mg/kg i.p., 3X/week, vs vehicle-treated control
Procedure, shortened: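 Xenografts were MDA-MB-231/GFP cells in the mammary fat pad of female athymic nude mice, 5 per group. Test compound (i.p., 10 mg/kg, 3×/week) or vehicle (DMSO stock diluted in PBS/0.1% Tween 80) was given. At termination, tumors were excised, snap-frozen, homogenized and lysed. Lysates were immunoblotted for p-c-Met: SDS gels, PVDF, 5% BSA/TBST block, primary antibodies overnight at 4 °C, HRP secondaries, chemiluminescence.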

[4] = target: MST1R (RON) (Homo sapiens, UniProt Q04912); test: SelectScreen kinase profiling, MST1R; assay type: biochemical; conditions: read-out: Mean % inhibition at 10 μM, MST1R (RON), 10 μM
Procedure, shortened: (§1)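 Test compound was screened at a single 10 μM concentration through an outsourced kinase selectivity panel (SelectScreen). Percent inhibition of each kinase was determined by time-resolved FRET assay.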

[5] = target: IGF1R (Homo sapiens, UniProt P08069); test: SelectScreen kinase profiling, IGF1R; assay type: biochemical; conditions: read-out: Mean % inhibition at 10 μM, IGF1R, 10 μM
Procedure, shortened: as §1

[6] = tested on: MDA-MB-231 cells; test: Lactate dehydrogenase; assay type: cell-based; conditions: MDA-MB-231, effective anticancer concentrations, 24 h
Procedure, shortened: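 MDA-MB-231 cells were seeded at 3 × 10^4 cells/well and allowed to attach, then exposed to test compound in medium with 5% FBS for 24 h at 37 °C, 5% CO2. Controls: Triton X-100 wells (maximum release) and […], in triplicate. Supernatant was incubated with NAD+/lactic acid/INT/diaphorase for 30 min at rt, and A490 was read. % cytotoxicity was calculated relative to spontaneous and maximum release.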

[7] = target: ERBB2 (HER2) (Homo sapiens, UniProt P04626); test: SelectScreen kinase profiling, HER2; assay type: biochemical; conditions: read-out: Mean % inhibition at 10 μM, ERBB2 (HER2), 10 μM
Procedure, shortened: as §1

[8] = target: ABL1 (Homo sapiens, UniProt P00519); test: SelectScreen kinase profiling, ABL1; assay type: biochemical; conditions: read-out: Mean % inhibition at 10 μM, ABL1, 10 μM
Procedure, shortened: as §1

[9] = tested on: MCF-10A mammary epithelial cells; test: Cytotoxicity assay; assay type: cell-based; conditions: 24 h, MTT
[10] = tested on: p-Akt, p-mTOR, p-FAK, paxillin, p-MAPK in MDA-MB-231 cells; test: Western blot of c-Met downstream effectors in cells; assay type: cell-based, human; conditions: MDA-MB-231, Western blot
Procedure, shortened: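 MDA-MB-231 cells were seeded at 5 × 10^5 per 100 mm dish, attached overnight, then treated with test compound or DMSO vehicle for 72 h in serum-reduced medium with 10 ng/ml HGF. Lysates (30 μg) were run on Tris/glycine/SDS gels and transferred to PVDF. Blots were blocked 2 h in 5% BSA/TBST, probed with primary antibodies overnight at 4 °C and HRP secondaries 1 h at rt, and detected by chemiluminescence.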

IGF1R, sequence (P08069 31-1367): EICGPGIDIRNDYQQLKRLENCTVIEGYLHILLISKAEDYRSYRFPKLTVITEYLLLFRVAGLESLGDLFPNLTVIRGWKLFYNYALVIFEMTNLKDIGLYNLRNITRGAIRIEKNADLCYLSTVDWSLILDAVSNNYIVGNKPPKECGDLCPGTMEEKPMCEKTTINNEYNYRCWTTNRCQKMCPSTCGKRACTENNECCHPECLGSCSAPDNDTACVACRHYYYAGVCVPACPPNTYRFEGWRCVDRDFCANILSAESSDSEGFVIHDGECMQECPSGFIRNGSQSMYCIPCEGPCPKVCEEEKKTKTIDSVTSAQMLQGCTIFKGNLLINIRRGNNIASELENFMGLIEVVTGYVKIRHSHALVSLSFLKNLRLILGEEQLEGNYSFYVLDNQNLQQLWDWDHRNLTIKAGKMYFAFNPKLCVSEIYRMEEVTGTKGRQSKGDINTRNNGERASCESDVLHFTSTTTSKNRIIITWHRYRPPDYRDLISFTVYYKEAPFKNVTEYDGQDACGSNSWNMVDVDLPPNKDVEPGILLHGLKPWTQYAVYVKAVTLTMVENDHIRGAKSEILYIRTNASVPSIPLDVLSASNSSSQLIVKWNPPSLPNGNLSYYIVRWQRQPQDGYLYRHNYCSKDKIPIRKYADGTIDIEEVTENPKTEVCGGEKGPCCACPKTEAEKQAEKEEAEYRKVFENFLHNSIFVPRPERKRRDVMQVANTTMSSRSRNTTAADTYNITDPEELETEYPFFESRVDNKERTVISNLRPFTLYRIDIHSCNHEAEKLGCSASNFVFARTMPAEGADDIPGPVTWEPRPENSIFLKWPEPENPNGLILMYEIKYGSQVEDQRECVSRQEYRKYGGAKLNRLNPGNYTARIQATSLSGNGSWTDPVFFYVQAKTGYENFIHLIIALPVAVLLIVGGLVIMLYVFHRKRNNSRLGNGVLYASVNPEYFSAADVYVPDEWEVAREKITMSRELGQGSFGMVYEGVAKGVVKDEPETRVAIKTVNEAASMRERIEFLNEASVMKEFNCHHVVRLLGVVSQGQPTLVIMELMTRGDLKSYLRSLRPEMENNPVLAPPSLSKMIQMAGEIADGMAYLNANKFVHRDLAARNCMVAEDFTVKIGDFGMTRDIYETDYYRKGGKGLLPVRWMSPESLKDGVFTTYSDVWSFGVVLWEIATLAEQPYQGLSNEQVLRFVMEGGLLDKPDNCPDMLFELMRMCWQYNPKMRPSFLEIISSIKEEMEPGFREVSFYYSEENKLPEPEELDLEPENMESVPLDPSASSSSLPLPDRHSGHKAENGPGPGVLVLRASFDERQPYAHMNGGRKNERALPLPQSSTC
ERBB2 (HER2), sequence (P04626 23-1255): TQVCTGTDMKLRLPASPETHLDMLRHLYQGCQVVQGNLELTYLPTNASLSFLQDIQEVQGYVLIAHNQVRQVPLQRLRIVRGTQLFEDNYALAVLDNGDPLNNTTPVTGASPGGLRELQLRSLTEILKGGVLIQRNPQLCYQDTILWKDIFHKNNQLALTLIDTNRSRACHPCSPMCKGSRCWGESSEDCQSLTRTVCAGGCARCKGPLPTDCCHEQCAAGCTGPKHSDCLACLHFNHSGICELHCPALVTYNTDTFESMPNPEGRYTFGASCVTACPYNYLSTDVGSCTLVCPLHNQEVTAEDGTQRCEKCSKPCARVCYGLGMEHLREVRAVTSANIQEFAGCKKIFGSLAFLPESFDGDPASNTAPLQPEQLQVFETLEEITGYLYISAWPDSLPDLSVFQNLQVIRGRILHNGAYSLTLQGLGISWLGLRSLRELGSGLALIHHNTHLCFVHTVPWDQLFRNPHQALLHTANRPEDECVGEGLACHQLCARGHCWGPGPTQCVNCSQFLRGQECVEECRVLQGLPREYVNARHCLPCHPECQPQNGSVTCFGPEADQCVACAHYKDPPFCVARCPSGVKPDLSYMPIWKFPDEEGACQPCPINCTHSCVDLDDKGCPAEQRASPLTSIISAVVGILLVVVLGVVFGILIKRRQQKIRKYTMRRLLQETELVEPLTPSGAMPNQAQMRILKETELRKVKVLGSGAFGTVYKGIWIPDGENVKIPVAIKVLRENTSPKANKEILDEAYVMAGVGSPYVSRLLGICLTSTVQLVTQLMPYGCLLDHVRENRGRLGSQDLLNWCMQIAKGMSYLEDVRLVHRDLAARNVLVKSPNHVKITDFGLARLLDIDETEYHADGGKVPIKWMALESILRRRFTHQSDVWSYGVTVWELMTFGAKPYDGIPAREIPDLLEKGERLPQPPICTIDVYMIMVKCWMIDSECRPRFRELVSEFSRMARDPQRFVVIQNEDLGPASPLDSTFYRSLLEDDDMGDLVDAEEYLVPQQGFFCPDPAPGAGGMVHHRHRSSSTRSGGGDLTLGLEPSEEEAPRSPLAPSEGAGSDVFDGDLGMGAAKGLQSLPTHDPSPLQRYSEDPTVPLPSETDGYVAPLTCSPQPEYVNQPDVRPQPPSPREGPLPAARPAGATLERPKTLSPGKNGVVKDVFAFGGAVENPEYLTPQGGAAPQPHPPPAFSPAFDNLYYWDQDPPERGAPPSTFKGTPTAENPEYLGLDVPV
MST1R (RON), sequence (Q04912 25-1400): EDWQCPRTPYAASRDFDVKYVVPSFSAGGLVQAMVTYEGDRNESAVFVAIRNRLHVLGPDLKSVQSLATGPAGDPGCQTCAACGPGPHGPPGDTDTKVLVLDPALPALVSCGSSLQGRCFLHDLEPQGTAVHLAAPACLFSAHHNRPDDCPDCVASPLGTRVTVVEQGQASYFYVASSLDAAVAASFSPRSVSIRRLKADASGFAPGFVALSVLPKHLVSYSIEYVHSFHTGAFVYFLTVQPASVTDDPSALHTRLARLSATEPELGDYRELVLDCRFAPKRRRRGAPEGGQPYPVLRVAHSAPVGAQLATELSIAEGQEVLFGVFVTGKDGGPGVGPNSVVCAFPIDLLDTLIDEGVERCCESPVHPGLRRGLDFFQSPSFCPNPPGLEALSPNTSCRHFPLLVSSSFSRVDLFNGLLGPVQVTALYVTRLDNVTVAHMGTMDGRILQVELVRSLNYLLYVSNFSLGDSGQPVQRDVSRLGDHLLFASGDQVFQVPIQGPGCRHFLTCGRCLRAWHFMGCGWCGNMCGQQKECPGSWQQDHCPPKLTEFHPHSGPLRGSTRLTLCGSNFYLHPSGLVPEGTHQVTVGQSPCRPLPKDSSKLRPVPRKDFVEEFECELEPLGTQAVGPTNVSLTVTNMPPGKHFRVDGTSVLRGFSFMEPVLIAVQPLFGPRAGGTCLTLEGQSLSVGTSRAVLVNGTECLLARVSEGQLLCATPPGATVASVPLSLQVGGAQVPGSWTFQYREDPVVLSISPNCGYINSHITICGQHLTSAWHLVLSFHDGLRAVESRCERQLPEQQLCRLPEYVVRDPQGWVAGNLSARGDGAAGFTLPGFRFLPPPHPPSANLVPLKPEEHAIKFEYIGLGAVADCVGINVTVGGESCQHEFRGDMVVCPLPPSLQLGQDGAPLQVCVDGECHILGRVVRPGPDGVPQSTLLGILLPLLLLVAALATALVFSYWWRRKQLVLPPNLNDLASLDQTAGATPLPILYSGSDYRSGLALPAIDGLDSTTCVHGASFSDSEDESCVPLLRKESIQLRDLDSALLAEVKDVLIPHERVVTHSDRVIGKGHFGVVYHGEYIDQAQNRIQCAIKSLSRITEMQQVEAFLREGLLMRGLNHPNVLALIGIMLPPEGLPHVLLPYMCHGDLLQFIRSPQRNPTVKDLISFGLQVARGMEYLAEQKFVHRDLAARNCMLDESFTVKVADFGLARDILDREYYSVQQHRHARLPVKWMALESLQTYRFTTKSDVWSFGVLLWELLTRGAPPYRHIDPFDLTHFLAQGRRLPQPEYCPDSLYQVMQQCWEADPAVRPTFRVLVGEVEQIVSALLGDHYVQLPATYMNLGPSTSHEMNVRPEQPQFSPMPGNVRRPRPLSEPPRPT
ABL1, sequence (P00519 whole entry): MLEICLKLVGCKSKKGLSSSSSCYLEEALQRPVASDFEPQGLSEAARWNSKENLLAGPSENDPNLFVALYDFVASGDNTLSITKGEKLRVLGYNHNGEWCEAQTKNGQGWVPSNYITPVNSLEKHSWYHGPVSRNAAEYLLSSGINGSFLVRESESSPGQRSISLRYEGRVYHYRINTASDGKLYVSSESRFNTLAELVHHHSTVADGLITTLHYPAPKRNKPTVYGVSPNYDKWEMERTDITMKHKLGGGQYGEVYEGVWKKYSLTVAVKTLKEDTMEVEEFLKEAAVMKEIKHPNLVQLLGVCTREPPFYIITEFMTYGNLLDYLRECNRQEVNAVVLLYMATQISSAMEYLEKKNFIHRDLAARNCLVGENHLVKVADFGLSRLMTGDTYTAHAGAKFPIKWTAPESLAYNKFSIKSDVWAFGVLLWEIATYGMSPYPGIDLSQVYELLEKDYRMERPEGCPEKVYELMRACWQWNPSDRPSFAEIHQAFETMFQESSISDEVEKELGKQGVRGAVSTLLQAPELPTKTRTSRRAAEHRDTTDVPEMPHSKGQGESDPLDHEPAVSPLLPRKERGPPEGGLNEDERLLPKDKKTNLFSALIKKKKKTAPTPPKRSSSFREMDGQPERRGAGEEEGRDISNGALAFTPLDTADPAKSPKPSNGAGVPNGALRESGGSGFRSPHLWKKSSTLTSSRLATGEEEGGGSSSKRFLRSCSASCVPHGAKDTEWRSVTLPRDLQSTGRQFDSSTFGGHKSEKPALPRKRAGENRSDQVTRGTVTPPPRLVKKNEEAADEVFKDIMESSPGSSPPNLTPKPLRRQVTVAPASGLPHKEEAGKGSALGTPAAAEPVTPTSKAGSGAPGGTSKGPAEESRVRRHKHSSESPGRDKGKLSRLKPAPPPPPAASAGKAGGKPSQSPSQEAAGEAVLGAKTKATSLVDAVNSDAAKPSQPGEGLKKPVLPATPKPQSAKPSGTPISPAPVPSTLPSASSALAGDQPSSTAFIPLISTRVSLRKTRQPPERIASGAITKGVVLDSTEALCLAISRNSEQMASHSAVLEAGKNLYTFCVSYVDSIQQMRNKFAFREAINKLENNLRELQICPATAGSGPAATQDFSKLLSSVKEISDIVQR

C/C1=C\[C@H](OC(=O)Nc2cc(C(F)(F)F)cc(C(F)(F)F)c2)C[C@](C)(O)/C=C/[C@H](C(C)C)CC/C(C)=C/CC1 [Compound 20, 6-O-[(N-(3,5-bis-(trifluoromethyl)phenyl)carbamoyl)]-(1S,2E,4S,7E,11E)-2,7,11-cembratriene-4,6-diol]
average body weight difference between treatment and vehicle groups [1]: non-significant
effect on p-Met (phosphorylated c-Met) level [2]: significant concentration-dependent downregulation
level of p-c-Met in excised tumors [3]: significant decrease
inhibition at 10 µM [4]: 30 to 35%
inhibition at 10 µM [5]: 30 to 35%
LDH release (necrosis marker) [6]: minimal
inhibition at 10 µM [7]: 23%
inhibition at 10 µM [8]: 30 to 35%
cellular death at effective doses [9]: didn’t induce a significant cellular death
levels of p-Akt, p-mTOR and p-FAK [10]: significant reductions
paxillin phosphorylation [10]: phosphorylation reduction
p-MAPK level ([10]; compared to untreated cells): dose-dependent downregulation
